# Laboratory results as given in ChEMBL document CHEMBL1136477, “beta-alanine dipeptides as MC4R agonists” (Bioorg Med Chem Lett, 2003).
# Columns and labels:
# Melanocortin receptor 4 [1] = target: T1, Melanocortin receptor 4 (Homo sapiens, UniProt P32245); experiment: Binding activity was measured using membranes of Hi5 cells expressing the human MC4R receptors; format: cell membranes, BTI-TN-5B1-4
# Melanocortin receptor 4 [2] = target: T1, Melanocortin receptor 4; experiment: Stimulation of adenylate cyclase in HEK293 cells expressing the human MC4R receptor was determined by measuring cAMP accumulation using the RPA559 SPA assay; format: functional, cell-based
# Procedure, shortened: (§1)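 HEK293 cells stably expressing human MC4R (MEM, G418, 10% heat-inactivated FBS) seeded 5×10^4 cells/well overnight. Then 10 min at 37 °C with 0.1 mM IBMX and increasing compound (1% DMSO final). After lysis, cAMP read by SPA kit. EC50 by non-linear regression. Intrinsic activity is % of NDP-a-MSH maximum. Run twice or three times in duplicate.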
# [3] = Intrinsic activity was expressed as percent of maximal activity achieved by NDP-alpha-MSH.; format: functional; procedure, shortened: as §1
# T1 sequence (P32245 whole entry): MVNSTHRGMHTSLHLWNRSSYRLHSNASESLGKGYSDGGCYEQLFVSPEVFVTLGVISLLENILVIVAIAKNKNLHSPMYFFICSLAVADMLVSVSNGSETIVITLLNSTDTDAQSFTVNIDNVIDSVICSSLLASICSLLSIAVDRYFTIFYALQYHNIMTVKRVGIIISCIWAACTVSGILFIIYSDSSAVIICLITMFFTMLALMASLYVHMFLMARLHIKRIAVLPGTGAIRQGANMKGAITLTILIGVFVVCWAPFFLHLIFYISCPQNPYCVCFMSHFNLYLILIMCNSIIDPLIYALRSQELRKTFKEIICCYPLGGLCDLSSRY
SMILES,IC50 (Melanocortin receptor 4 [1]) [nM],EC50 (Melanocortin receptor 4 [2]) [nM],Max stimulation [3] [%]
O=C(CCNC(=O)[C@@H]1CCCNC1)N[C@H](Cc1ccc(Cl)cc1)C(=O)N1CCC(Cn2cncn2)(C2CCCCC2)CC1,25,,
COCC(=O)NCCC(=O)N[C@H](Cc1ccc(Cl)cc1)C(=O)N1CCC(Cn2cncn2)(C2CCCCC2)CC1,21,,
CC(C)(CN)C(=O)N[C@H](Cc1ccc(Cl)cc1)C(=O)N1CCC(Cn2cncn2)(C2CCCCC2)CC1,30,,
CC(C)(N)CC(=O)N[C@H](Cc1ccc(Cl)cc1)C(=O)N1CCC(Cn2cncn2)(C2CCCCC2)CC1,18,,
O=C(CCNCc1ccccc1)N[C@H](Cc1ccc(Cl)cc1)C(=O)N1CCC(Cn2cncn2)(C2CCCCC2)CC1,14,,
O=C(N[C@H](Cc1ccc(Cl)cc1)C(=O)N1CCC(Cn2cncn2)(C2CCCCC2)CC1)[C@H]1Cc2ccccc2CN1,,,99
O=C(CCNC(=O)c1ccccc1)N[C@H](Cc1ccc(Cl)cc1)C(=O)N1CCC(Cn2cncn2)(C2CCCCC2)CC1,90,,
O=C(CCN(Cc1ccccc1)Cc1ccccc1)N[C@H](Cc1ccc(Cl)cc1)C(=O)N1CCC(Cn2cncn2)(C2CCCCC2)CC1,110,,
O=C(C[C@@H]1CCCN1)N[C@H](Cc1ccc(Cl)cc1)C(=O)N1CCC(Cn2cncn2)(C2CCCCC2)CC1,22,,
O=C(N[C@H](Cc1ccc(Cl)cc1)C(=O)N1CCC(Cn2cncn2)(C2CCCCC2)CC1)C1CNC1,16,,
NCCC(=O)N[C@H](Cc1ccc(Cl)cc1)C(=O)N1CCC(Cn2cncn2)(C2CCCCC2)CC1,16,170,92
O=C(CCNC(=O)[C@H]1CCCNC1)N[C@H](Cc1ccc(Cl)cc1)C(=O)N1CCC(Cn2cncn2)(C2CCCCC2)CC1,22,,
O=C(CCNC(=O)C(F)(F)F)N[C@H](Cc1ccc(Cl)cc1)C(=O)N1CCC(Cn2cncn2)(C2CCCCC2)CC1,180,,
O=C(CCN1CCCCC1)NCCC(=O)N[C@H](Cc1ccc(Cl)cc1)C(=O)N1CCC(Cn2cncn2)(C2CCCCC2)CC1,12,,

# Second part, led by results:
IC50 (Melanocortin receptor 4 [1]) [nM],EC50 (Melanocortin receptor 4 [2]) [nM],SMILES,Max stimulation [3] [%]
12,,CC(=O)NCCC(=O)N[C@H](Cc1ccc(Cl)cc1)C(=O)N1CCC(Cn2cncn2)(C2CCCCC2)CC1,
10,70,CNCCC(=O)N[C@H](Cc1ccc(Cl)cc1)C(=O)N1CCC(Cn2cncn2)(C2CCCCC2)CC1,98
9,,O=C(N[C@H](Cc1ccc(Cl)cc1)C(=O)N1CCC(Cn2cncn2)(C2CCCCC2)CC1)[C@H]1CCCNC1,
11,,CN(C)CCC(=O)NCCC(=O)N[C@H](Cc1ccc(Cl)cc1)C(=O)N1CCC(Cn2cncn2)(C2CCCCC2)CC1,
12,,O=C(N[C@H](Cc1ccc(Cl)cc1)C(=O)N1CCC(Cn2cncn2)(C2CCCCC2)CC1)[C@@H]1CCCNC1,
10,40,CN(C)CCC(=O)N[C@H](Cc1ccc(Cl)cc1)C(=O)N1CCC(Cn2cncn2)(C2CCCCC2)CC1,98
